RORa inhibitor: inhibitors of orphan receptor RORA, primary screen, cell-based, luminescence. CHO-K1 Gal4-RORA LBD luciferase reporter. AID 561, 2006. inhibition, % at 10 µM. Nuclear receptor ROR-alpha (Homo sapiens), P35398. 0.43% of 65,000 active;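 active means inhibition above the mean of all tested compounds plus 3 SD, cut at about 52% in these data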;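 further: 0% = RORA-transfected cells with DMSO and 100% = mock-transfected cells lacking RORA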
Target sequence (P35398 whole entry, looked up, the tested form may be a part): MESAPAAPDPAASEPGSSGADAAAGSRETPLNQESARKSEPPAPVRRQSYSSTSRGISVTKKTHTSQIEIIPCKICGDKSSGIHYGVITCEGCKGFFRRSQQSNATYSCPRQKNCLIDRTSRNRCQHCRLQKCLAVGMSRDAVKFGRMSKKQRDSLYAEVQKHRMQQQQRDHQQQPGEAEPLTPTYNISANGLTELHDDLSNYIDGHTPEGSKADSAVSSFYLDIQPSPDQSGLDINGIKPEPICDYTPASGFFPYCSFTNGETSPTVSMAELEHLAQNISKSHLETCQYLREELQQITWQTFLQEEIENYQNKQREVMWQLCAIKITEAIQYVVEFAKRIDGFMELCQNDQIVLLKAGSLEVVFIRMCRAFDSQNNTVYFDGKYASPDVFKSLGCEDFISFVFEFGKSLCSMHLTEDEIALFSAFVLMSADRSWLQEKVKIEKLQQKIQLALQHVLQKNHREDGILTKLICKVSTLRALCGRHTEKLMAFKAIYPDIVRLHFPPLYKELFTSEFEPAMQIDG
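Test system – CHO-K1 Gal4-RORA LBD luciferase reporter cells · Schedule – 20 h at 37 °C · Signal – luminescence from basal luciferase reporter expression · Measure – percent inhibition of basal reporter luminescence, control-normalized · Control set – -RORA mock-transfected DMSO wells 100%, +RORA DMSO wells 0%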
Active calls of the source: *. Only a selection was taken, and hits are over-represented in it overall.

SMILES	RORa inhibitor
COc1ccc(Cl)cc1NC(=O)c1cnc2n(c1=O)CCS2	-8.4
CCCCCOC(=O)c1[nH]c2c(c1C)C(=O)CC(c1ccco1)C2 (stereo not given)	54.3*
c1ccc(-n2ncc3c(NC4CCCCCC4)ncnc32)cc1	-77.1
c1ccc(-n2ncc3c(NCc4cccnc4)ncnc32)cc1	-51.5
O=C(O)CCn1c(=O)c2ccccc2c2ccccc2c1=O	7.9
Cn1cc(S(=O)(=O)NCc2cccs2)c(=O)n(C)c1=O	0.6
O=c1cc(-c2c(F)c(F)c(F)c(F)c2F)oc2c(F)c(F)c(F)c(F)c12	83.9*
CN1CCN(c2cc(=O)n(C3CCCCC3)c(=O)[nH]2)CC1	5.2
Cc1nc2ccc(NC(=O)Cc3cccs3)cc2s1	-53.4
O=C(OCCCN1CCCC1)C1(c2ccccc2)CCCC1	4.6
COc1ccccc1N1CCN(CC(=O)Nc2ccc(C)c(F)c2)CC1	-2.3
c1ccn2c(SCc3cn4ccsc4n3)nnc2c1	-60.6
CCCC(NS(=O)(=O)c1ccc(Br)cc1)C(=O)O (stereo not given)	23.3
COc1ccccc1-c1cn(S(=O)(=O)c2ccc(C)cc2)nc1N	-4.1
CC1(C)CC(=O)c2cnc(NC(=O)c3ccco3)nc2C1	-1.5
Cc1c(C(=O)O)[nH]c2c1C(=O)CC(c1ccc(Cl)cc1)C2 (stereo not given)	-9.2
CC(C)(C)NC(=O)CSc1n[nH]c(=O)n1-c1ccccc1	-4.4
Cc1cccn2cc(-c3ccccc3)nc12	-75.8
O=C(CCCNS(=O)(=O)c1cccc2nsnc12)NCc1ccc(F)cc1	11.6
COc1ccc(CN2C(=O)CCC2(C)C(=O)NC2CCCCCC2)cc1 (stereo not given)	4.2
Brc1ccc(-c2cn3cccnc3n2)cc1	-53.0
COc1ccc(C2=Nn3c(nnc3-c3ccccc3OC)SC2)cc1OC	55.4*
O=C1c2ccccc2C(=O)N1CNc1ccccc1	16.7
CCN(Cc1ccccc1)C(=O)CCCOc1ccccc1	-58.0
Cc1ccc(-c2cc3c(nn2)-c2ccccc2C3=O)cc1	82.7*
SMILES	RORa inhibitor
O=c1cc(N2CCN(c3cccc(Cl)c3)CC2)[nH]c(=O)n1C1CCCCC1	65.1*
CCCCC(=O)Nc1cccc(NC(=O)c2ccc3c(c2)OCO3)c1	-15.7
CC1CCCN(c2ncnc3c2cnn3-c2ccc(Cl)cc2)C1 (stereo not given)	84.0*
Cc1nnc(SCC(=O)NCCc2ccccc2)[nH]c1=O	7.1
CCn1c(C)nc2cc(-c3nc4n(n3)Cc3ccccc3-4)ccc21	95.7*
CCOC(=O)CN1CC23C=CC(O2)C(C(=O)Nc2ccc(F)c(C)c2)C3C1=O (stereo not given)	21.8
O=C(OCc1c(F)cccc1Cl)c1cnccn1	1.2
c1ccc2c(c1)CCN(c1nc3cc4c(cc3s1)OCCO4)C2	63.6*
Cc1csc(SCCn2c(N3CCCC3)nc3c2c(=O)[nH]c(=O)n3C)n1	8.0
Cc1cc(Br)c(S(=O)(=O)n2nnc3ccccc32)cc1C	5.9
c1ccc2c(c1)Cc1cc(CN3CCOCC3)ccc1-2	-67.7
CCN(CC)c1ccc2cc(NC(=O)CCC(=O)O)c(=O)oc2c1	66.2*
Cc1ccc(OCC(=O)N2CCC(N3CCCCCC3)CC2)cc1	-8.4
O=C(Cc1ccccc1)CC1(O)C(=O)Nc2ccccc21 (stereo not given)	4.4
CCN(CC)S(=O)(=O)c1cccc(-c2nnc(SC(C)C#N)n2Cc2ccccc2)c1 (stereo not given)	-2.3
CCC1CCCCN1CCCNC(=O)COc1cc(=O)n(C)c2ccccc12 (stereo not given)	-3.8
COc1cc(NC(=O)CSc2nc(C)cs2)cc(OC)c1	5.6
Cn1c(=O)c2c3c(sc2n2c(SCC(=O)c4ccc(Cl)cc4)nnc12)COC(C)(C)C3	6.7
CN(C)CCOC(=O)C1(c2ccccc2)CCOCC1	2.6
COc1cccc(C(=O)Nc2ccccc2N2CCCC2)c1	10.2
CCc1cc2c3c(c(=O)oc2cc1O)CCCC3	0.5
CCC(=O)Nc1ccc(C(=O)Nc2ccc3c(c2)OCO3)cc1	-30.7
CCCCn1nnc(NC(=O)CC23CC4CC(CC(C4)C2)C3)n1	17.8
CCCN(CCC)S(=O)(=O)c1ccc(C(=O)Nc2nnc(-c3cccc(OC)c3)o2)cc1	-17.7
Cn1nc(CC(=O)Nc2ccc3c(c2)OCCO3)c2ccccc2c1=O	74.8*
SMILES	RORa inhibitor
CCCCS(=O)(=O)/C=C\C=C/S(=O)(=O)CCCC	91.2*
Cc1nnc(SC(=O)N2c3ccccc3Sc3ccccc32)s1	71.3*
c1ccc(CNc2ncnc3ccccc23)cc1	56.3*
C/C(=N\O)c1ccc2c3c([nH]c2c1)CCCC3	-54.1
COc1cccc(C2C(C(=O)c3ccco3)=C(O)C(=O)N2CCCN2CCOCC2)c1OC (stereo not given)	5.1
Cc1oc2cc(O)cc(O)c2c(=O)c1-c1ccc2c(c1)OCCCO2	-58.5
c1ccc(Nc2nc3ccccc3[nH]2)nc1	-78.6
O=C(Nc1ccc(N2CCOCC2)c(Cl)c1)C1CCCCC1	-49.4
C=CCSc1nc2ccccc2n1Cc1nnc(-c2cccs2)o1	17.8
Cc1ccccc1C(=O)/C=C1\NC(=O)CS1	15.8
Cn1c(=O)c2nc(Cl)n(Cc3ccc(Cl)cc3Cl)c2n(C)c1=O	1.4
CCCCc1ccc(S(=O)(=O)Nc2cc(C)on2)cc1	12.1
CCC(C)NC(=O)C1CCCN(C(=O)Nc2ccc(F)cc2)C1 (stereo not given)	-6.6
CCOc1ncccc1C(=O)OCC(=O)Nc1cc(C(=O)OC)ccc1C(=O)OC	-26.5
O=C(/C=C/Nc1ccc(F)c(Cl)c1)c1ccco1	-62.6
CCCCNC(=O)CCCn1c(=O)c2ccccc2n(CC(=O)NCCC2=CCCCC2)c1=O	11.1
COc1ccc(-c2cc(=O)c3ccccc3s2)cc1	-23.0
O=C(CCNS(=O)(=O)c1cccc2nsnc12)N1CC(=O)N(CCc2ccccc2)C(=O)C1	3.1
O=C(NC(Cc1ccccc1)c1nc2ccccc2[nH]1)C1CC(=O)N(c2ccc3c(c2)OCCO3)C1 (stereo not given)	8.5
COc1ccc(CNC(=O)CSc2nnnn2Cc2ccccc2)cc1	-31.5
Cc1cccc2cc(COC(=O)COc3ccccc3)c(=O)[nH]c12	-10.0
COc1ccc(-c2noc(-c3ccccc3Cl)n2)cc1OC	-81.9
CC(=O)Nc1c(C(=O)N2CCN(c3ncccn3)CC2)cnn1-c1ccccc1Cl	-4.1
COc1ccc(OC)c(N/C(C)=C/C(=O)c2ccc(C)o2)c1	-2.3
O=C(NCC1CCCO1)c1cccc(-n2cnnn2)c1 (stereo not given)	10.7
SMILES	RORa inhibitor
O=C(CCN1c2ccccc2Sc2ccccc21)OCC(=O)N1CCN(C(=O)c2ccco2)CC1	5.9
O=C(/C=C\Nc1ccccn1)c1ccc(Cl)cc1	63.8*
COCCn1c(C)cc(C(=O)CSc2nnc(C)s2)c1C	68.1*
c1ccc(CC2CCN(Cc3nc(-c4ccccc4)no3)CC2)cc1	10.5
Cc1ccc(-c2nc(-c3ccccn3)no2)cc1	90.1*
c1ccc(-n2ncc3c(NCC4CCCO4)ncnc32)cc1 (stereo not given)	-57.1
COc1ccc2cc(CCNC(=O)C3CCCC3)c(=O)[nH]c2c1	3.9
COCCn1c(SCC(=O)Nc2cccc(C)c2)nnc1C(C)C	-26.2
Clc1cccc(-c2nc(-c3ccccn3)no2)c1	61.7*
Cc1ccc2c(c1)C(N1CCCC1=O)CC(c1ccco1)N2 (stereo not given)	-52.2
COc1cccc(NC(=O)c2nnn(Cc3ccc(Br)cc3F)c2N)c1	-58.3

Bioassay records (PubChem BioAssay)
